Data on 2 molecules can be found in ChEMBL document CHEMBL4825665, “Effective degradation of EGFRL858R+T790M mutant proteins by CRBN-based PROTACs through both proteosome and autophagy/lysosome degradation systems” (Eur J Med Chem, 2021).

pIC50: −log10 of the molar value. Activity calls are given as the source filed them. The calls are words filed in the database; no cut-off is given here.

A short description of experiment [1]: Antiproliferative activity against human PB1 cells assessed as inhibition of cell growth measured after 72 hrs by CCK-8 assay. In kind it is functional, cell-based. Particulars: PB1, 72 h. The procedure, abridged: (§1)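 Cells seeded at 3000 cells/well in 96-well plates and treated with graded compound concentrations one day later for 72 h. CCK-8 was added for 1–4 h and absorbance read at 450 nm. Lung cancer lines were kept in RPMI 1640 with 10% fetal calf serum at 37 °C and 5% CO₂.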

The subject of experiment [2] is BaF3. Put plainly: Antiproliferative activity against mouse BaF3 cells assessed as inhibition of cell growth measured after 72 hrs by CCK-8 assay. In kind it is functional, cell-based. Particulars: BaF3, 72 h. The procedure, abridged:
as §1
(In general: Formazan colour is commonly taken as a measure of viable cells.)

The target of experiment [3] is T1, Protein cereblon/Epidermal growth factor receptor (Homo sapiens, UniProt P00533+Q96SW2). The experiment can be described thus: Protac activity at CRBN/EGFR in mouse BaF3 cells assessed as induction of EGFR degradation by Western blot assay. In kind it is cell-based.
In experiment [4] the test system is Protein cereblon/Epidermal growth factor receptor (Homo sapiens), P00533+Q96SW2 [L858R,T790M]. Put plainly: Protac activity at CRBN/EGFR L858R/T790M mutant in human NCI-H1975 cells assessed as induction of EGFR degradation at 30 nM measured after 16 hrs by Western blot assay. In kind it is cell-based. The procedure, abridged:
(§2)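 Cells seeded at 1-3X10^5/well and treated one day later with compounds at the concentrations and times given. Lysed in RIPA buffer with protease inhibitors. 15 µg protein run on 8% SDS-PAGE, transferred to nitrocellulose, probed for EGFR or phospho-EGFR, ECL detection. Lung lines kept in RPMI 1640 with 10% fetal calf serum, 37 °C, 5% CO2. DC50 is an estimated value. Repeated more than 3 times.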
For orientation: Immunoblotting shows a protein as a band on a membrane.

For experiment [5] the test system is unchanged. The experiment can be described thus: Protac activity at CRBN/EGFR L858R/T790M mutant in human NCI-H1975 cells assessed as induction of EGFR degradation measured after 48 hrs by Western blot assay. In kind it is cell-based. Particulars: dose 30-500 nM. The procedure, abridged: as §2
Experiment [6] shares this test system. The experiment can be described thus: Protac activity at CRBN/EGFR L858R/T790M mutant in human NCI-H1975 cells assessed as induction of EGFR degradation at 300 nM measured after 8 to 72 hrs by Western blot assay relative to control. Format: cell-based. Particulars: time 8-72 hrs.
Experiment [7] shares this test system. The experiment can be described thus: Protac activity at CRBN/EGFR L858R/T790M mutant in human NCI-H1975 cells assessed as induction of EGFR degradation at 300 nM pretreated for 24 hrs followed by compound washout and subsequent addition of fresh medium by Western blot assay relative to control. In kind it is cell-based. The procedure, abridged: (§3)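 H1975 cells were treated with 300 nM PROTAC for 24 h. Medium was removed, cells were washed 3 times with PBS, and fresh RPMI 1640 with 10% fetal calf serum was added. Cells were harvested at time points up to 72 h after drug removal, and total EGFR was measured by Western blot.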

Experiment [8] shares this test system. Put plainly: Protac activity at CRBN/EGFR L858R/T790M mutant in human NCI-H1975 cells assessed as induction of EGFR degradation at 300 nM incubated for 24 hrs followed by compound washout and measured 72 hrs after drug removal by Western blot assay. In kind it is cell-based. The procedure, abridged: as §3
The test system of experiment [9] is NCI-H1975. The experiment can be described thus: Cell cycle arrest in human NCI-H1975 cells expressing EGFR L858R/T790M mutant assessed as increase of cell population in G0/G1 phase at […] measured after 48 hrs by RNaseA/propidium iodide staining based flow cytometry. Format: functional. The settings on record: dose lower 0.03 nM. The procedure, abridged: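 H1975 cells (1 × 10⁵/well, 6-well plates) treated one day after seeding at the indicated concentrations for 48 h. Washed in cold PBS, fixed in cold ethanol at −20 °C for over 24 h, then stained with PI/RNase for 30 min at 37 °C in the dark. Phase distribution measured by flow cytometry.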
(In flow cytometry, cells or beads pass a laser one at a time.)

The subject of experiment [10] is NCI-H1975. The experiment can be described thus: Antimigratory activity in human NCI-H1975 cells expressing EGFR L858R/T790M mutant at 300 to 500 nM measured after 24 hrs by wound healing assay. Format: functional, cell-based. The settings on record: dose 300-500 nM. The procedure, abridged:
(§4)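 H1975 cells seeded in 24-well plates, scratched at confluence with a pipette tip 24 h later and washed three times with PBS. Then incubated with degrader at 300 or 500 nM. Six photos per well taken at set time points, and the uncovered wound area quantified.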

For experiment [11], the system named is NCI-H1975. Put plainly: Antimigratory activity in human NCI-H1975 cells expressing EGFR L858R/T790M mutant at 500 nM measured after 24 hrs by wound healing assay. In kind it is functional, cell-based. The procedure, abridged: as §4
Experiment [12] deals with NCI-H1975. Put plainly: Inhibition of cell invasion in human NCI-H1975 cells expressing EGFR L858R/T790M mutant assessed at 500 nM measured after 18 hrs by transwell assay. Set-up: scale not given: the % may be the effect or the level left. In kind it is functional. The procedure, abridged: (§5)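 GFP-expressing H1975 cells were trypsinised and resuspended in serum-free medium containing compound. Seeded into Matrigel-coated transwell inserts (8 µm pores) above RPMI 1640 full growth medium, at 37 °C and 5% CO₂. Invaded cells imaged by fluorescence microscopy in five random fields per insert and counted. Three independent repeats.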

Experiment [13] relates to NCI-H1975. Put plainly: Inhibition of cell invasion in human NCI-H1975 cells expressing EGFR L858R/T790M mutant assessed at 500 nM measured after 42 hrs by transwell assay. In kind it is functional. Further details: scale not given: the % may be the effect or the level left. The procedure, abridged: as §5
Experiment [14] concerns Protein cereblon/Epidermal growth factor receptor (Homo sapiens), P00533+Q96SW2 [L858R,T790M]. The experiment can be described thus: Protac activity at CRBN/EGFR L858R/T790M mutant in human NCI-H1975 cells assessed as induction of EGFR degradation at 0.3 uM pre-incubated for 2 hrs in the presence of Bafilomycin A1 and measured after 16 hrs by Western blot assay. Particulars: time 18.0 hrs. Format: cell-based.

The test system is the same in experiment [15]. Put plainly: Protac activity at CRBN/EGFR L858R/T790M mutant in human NCI-H1975 cells assessed as increase in ratio of LC3B2 to LC3B1 under serum starvation condition at 0.3 uM measured after 16 hrs by Western blot assay. Format: cell-based. The procedure, abridged: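 H1975 cells in RPMI 1640 with 10% serum. Autophagy was read by Western blot as the LC3B II/LC3B I ratio. Serum-free medium and rapamycin served as autophagy-inducing positive controls, and rapamycin was also combined with degrader. Where pretreatment applied, compounds were added for 2 h before a 16 h PROTAC treatment.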

Experiment [16] has the same test system. Put plainly: Protac activity at CRBN/EGFR L858R/T790M mutant in human NCI-H1975 cells assessed as induction of EGFR degradation at 30 to 500 nM by Western blot assay. In kind it is cell-based. The settings on record: dose 30-500 nM, time 16-48 hrs, TDE = time-dependent effect.
Experiment [17] shares this test system. The experiment can be described thus: Protac activity at CRBN/EGFR L858R/T790M mutant in human NCI-H1975 cells assessed as induction of EGFR degradation at 50 nM measured after 16 hrs by Western blot assay. In kind it is cell-based. The procedure, abridged:
as §2

Experiment [18] deals with T1, Protein cereblon/Epidermal growth factor receptor. Put plainly: Protac activity at CRBN/EGFR in human PC-9 cells assessed as induction of EGFR degradation by Western blot assay relative to control. Format: cell-based. The procedure, abridged:
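PC9 cells (EGFR Ex19del) seeded at 1–3 × 10⁵/well in 12-well plates and treated the next day with graded degrader concentrations for 48 h. Lysed in RIPA buffer with protease inhibitors, 15 µg protein resolved on 8% SDS-PAGE, and EGFR detected by immunoblot with ECL. DC50 estimated from blots; experiments repeated more than 3 times.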

Broadly, the pIC50 is the IC50 on a negative log10 scale, so that one unit is a factor of ten. A word on the DC50: it is the midpoint of the concentration-degradation curve. As to `C=CC(=O)Nc1cc2c(Nc3ccc(F)c(Cl)c3)ncnc2cc1OCCCN1CCN(C(=O)CCCCCCNc2cccc3c2C(=O)N(C2CCC(=O)NC2=O)C3=O)CC1` (stereo not given), the results for the pIC50 in [1] and in experiment [2] were 7.05 and 7.29, respectively. In experiment [3], the DC50 came out at 100 nM. Besides, the result in [4], in experiment [7], in experiment [8], in experiment [9], in [10] and in experiment [11] was Active. Moreover, in [15], the outcome was Active. For the same molecule, the Activity result in experiment [5] is “Dose-Dependent Effect”; in experiment [6], 98%; in experiment [12] it was 38%; in [13], 40%; in [16] it was “Tde”. Further, the result in experiment [14] was inactive.
In the case of `C=CC(=O)Nc1cc2c(Nc3ccc(F)c(Cl)c3)ncnc2cc1OCCCN1CCN(C(=O)CCCCCNc2cccc3c2C(=O)N(C2CCC(=O)NC2=O)C3=O)CC1` (stereo not given), the negative-log IC50 (pIC50) was 7.35 in experiment [1] and 7.15 in [2]. In addition, the DC50 in experiment [3] was 100 nM. Moreover, the outcome in [17], in [7], in experiment [8], in experiment [9], in [11] and in [15] was Active. Moreover, the Activity result was “Dose-Dependent Effect” in [5], 98% in experiment [6] and “Tde” in experiment [16]. Further, the result in experiment [14] was inactive. Also, the %max in [18] is 40%.
